This is an account of results in BindingDB's records for PubMed 34730959 (The University of Sydney, 2022).

For the assay, the target named is Procathepsin L (Homo sapiens, UniProt P07711). Put plainly: Inhibition of human recombinant Cathepsin L assessed remaining activity using Z-FR-AMC as substrate incubated for 30 mins by fluorometric assay. The method, boiled down:
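Recombinant human cathepsins: L, B, V and K at 1.11 nM, S at 4.44 nM. Each was preincubated 30 min at 25 °C with 3333 to 0.006 nM compound. Z-FR-AMC was added at 40 μM final. AMC release rate over 0–30 min was compared with DMSO (ex/em 360/460). IC50 from four technical replicates.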

Procathepsin L, sequence (P07711 whole entry): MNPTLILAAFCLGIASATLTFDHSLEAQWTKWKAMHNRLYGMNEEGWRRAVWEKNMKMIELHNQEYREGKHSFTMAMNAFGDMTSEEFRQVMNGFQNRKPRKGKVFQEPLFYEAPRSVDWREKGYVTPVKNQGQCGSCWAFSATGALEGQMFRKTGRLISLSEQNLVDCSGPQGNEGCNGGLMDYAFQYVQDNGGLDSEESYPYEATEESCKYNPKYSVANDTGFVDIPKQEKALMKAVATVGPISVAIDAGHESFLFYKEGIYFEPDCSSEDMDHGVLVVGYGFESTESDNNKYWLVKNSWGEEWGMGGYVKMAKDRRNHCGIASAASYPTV

Take `COC1=CC(=O)N(C(=O)/C=C/[C@H](C)NC(=O)[C@H](CCc2ccccc2)NC(=O)[C@H](CC2CCCCC2)NC(=O)[C@H](C(C)C)N(C)C)[C@H]1Cc1c[nH]c2ccccc12`: the IC50 (usually the concentration that inhibits the measured activity by half) came to 6 pM.
